Screening data from PubChem BioAssay.
LMPTP inh – blocks human LMPTP phosphatase; P24666; recombinant LMPTP-A, OMFP fluorogenic substrate, fluorescence intensity; inhibition, % at 20 µM; 360,000 tested, 0.22% active; AID 651560;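 active = compounds that cut the enzyme signal by at least half of the control window in the single-dose screen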;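 note: plate controls were DMSO wells with enzyme plus substrate for no effect and substrate without enzyme for full effect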
Target sequence (P24666 whole entry, looked up): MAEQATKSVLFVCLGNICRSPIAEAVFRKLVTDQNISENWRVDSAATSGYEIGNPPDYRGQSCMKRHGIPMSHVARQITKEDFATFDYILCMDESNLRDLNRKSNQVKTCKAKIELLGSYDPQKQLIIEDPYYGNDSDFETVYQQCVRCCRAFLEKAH
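Assay system: LMPTP-A, protein tyrosine phosphatase of low molecular weight / Medium: pH 6.0 Bis-Tris buffer with DTT and Triton X-100 / Schedule: 50 min enzyme reaction at room temperature, protected from light / Measured by: endpoint fluorescence intensity from OMFP dephosphorylation / Read-out basis: % inhibition relative to no-enzyme and uninhibited control wells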
SUMO1-SIM PPI – modulators of human SUMO1-mediated protein-protein interactions | P63165 | SUMO1 binding to a labelled peptide, TR-FRET, 1 h | inhibition, % at 20 µM | 360,000 tested, 0.33% active | AID 602429; in the data active = inhibition above about 37%
Target sequence (P63165 whole entry, looked up): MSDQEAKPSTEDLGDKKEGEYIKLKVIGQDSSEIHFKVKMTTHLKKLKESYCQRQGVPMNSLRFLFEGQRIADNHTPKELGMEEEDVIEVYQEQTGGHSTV
NadD block – inhibitors of Staphylococcus aureus NadD; purified NadD enzyme, colorimetric absorbance read-out; inhibition, % at 20 µM; 360,000 tested, 0.78% active; AID 602399; in the data active = inhibition above about 26%
STEP block – blocks human striatal-enriched tyrosine phosphatase | AID 588621 | 360,000 tested, 0.25% active | P54829 | inhibition, % at 20 µM | recombinant STEP, OMFP fluorogenic substrate, fluorescence;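 active = inhibition at 20 µM, scaled per plate between control wells, above about 37%, limit read from the data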;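 note: 0% = DMSO with enzyme and substrate and 100% = substrate only without enzyme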
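Also added – OMFP at 25 µM · Test system – STEP tyrosine phosphatase · Technique – FITC-channel fluorescence of OMFP product · Schedule – 20 min at room temperature, dark · Evaluation – control-normalized % inhibition with plate pattern correction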
Scp1 inh – Scp-1 (human) phosphatase inhibition. inhibition, % at 20 µM. Recombinant Scp1, phosphopeptide, malachite green phosphate absorbance. AID 493091. Q9GZU7. 340,000 tested, 0.88% active;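 active = inhibition above about 50% at 20 µM, limit read from the data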;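 note: plate controls were DMSO wells with enzyme for no effect and wells lacking enzyme for full effect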
Target sequence (Q9GZU7 76-261 limits assumed): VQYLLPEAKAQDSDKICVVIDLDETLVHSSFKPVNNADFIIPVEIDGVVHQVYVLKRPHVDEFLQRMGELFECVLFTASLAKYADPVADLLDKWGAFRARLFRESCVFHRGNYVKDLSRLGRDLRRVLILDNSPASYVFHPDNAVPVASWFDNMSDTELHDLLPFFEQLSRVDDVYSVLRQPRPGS
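Material – SCP-1 phosphatase catalytic domain, residues 76-261 · Buffer or medium – Acidic Tris acetate buffer with magnesium and detergent · Also added – Phospho 17-mer peptide substrate · Compound – single 20 µM dose, 1% DMSO · Times – 45 min room-temperature reaction, 5 min colour, 30 min stabiliser · Technique – Phosphate-binding colour reagent, absorbance read at 630 nm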
DNMT1 block – DNMT1 (human) enzyme inhibition. P26358. DNMT1 molecular beacon, Hinp1I cleavage, fluorescence. inhibition (reported as % activation of signal), % at 10 µM. 360,000 tested, 0.83% active. AID 588458; in the data active = inhibition above about 50%
NadD inh conf – confirmation of Staphylococcus aureus NadD inhibitors | 2,000 tested, 13% active | inhibition, % at 20 µM | AID 624309 | shares compounds with NadD block | purified S. aureus NadD, colorimetric enzyme assay; in the data active = inhibition mostly above about 42%, no sharp cut-off; inactive = mostly below about 42%
Numbers without * were called inactive; · = no result given; ! = not confirmed by another sample. A selection: hits, their analogues and other compounds. The true share with any hit is near 2.3%.

SMILES	LMPTP inh	SUMO1-SIM PPI	NadD block	STEP block	Scp1 inh	DNMT1 block	NadD inh conf
COc1cccc(N2[C@@H](CC(=O)O)c3ccccc3S2(=O)=O)c1	-1	-2	-5	-1	-3	1	·
O=C1CC(/C=C/c2ccc(Cl)cc2)=Nc2ccccc2N1	1	-13	33*	1	-5	-10	7
Nc1cccc2c(O)cccc12	1	1	0	2	-11	-11	·
CCOc1ccc(N(CC(=O)Nc2ccc(C)cc2)S(C)(=O)=O)cc1	1	5	-1	-1	-8	-3	·
COc1ccc(C2=NN(C(=O)COC(=O)c3ccc(NC(=O)CC#N)cc3)C(c3ccco3)C2)cc1 (configuration not stated)	3	5	37*	-9	-12	-5	19
O=C(Nc1ncc(Cc2ccccc2Cl)s1)c1ccc(-c2cccc([N+](=O)[O-])c2)o1	1	-5	36*	2	-3	-1	3
O=C(NCc1ccc2c(c1)OCO2)c1ccc(Br)cc1	-1	-2	3	-2	-1	1	·
O=C(NNC(=O)C1CCC(C(=O)NNC(=O)c2cccs2)CC1)c1cccs1 (configuration not stated)	5	-3	-1	-1	5	2	·
CCn1cc(CCCC(=O)NCc2cccc(OC)c2)c2ccccc21	0	-1	-8	6	-19	0	·
CC(=O)N(CCC(c1ccccc1)c1ccco1)Cc1cccs1 (configuration not stated)	1	-3	-1	2	-10	1	·
COc1ccc(NC(=O)c2c(NC(=O)CNCC(C)C)sc3c2CCC3)c(OC)c1	1	2	0	0	6	-2	·
Cc1ccc(-c2csc(C3=C(O)CN(NC(=O)c4ccc([N+](=O)[O-])cc4)C3=N)n2)cc1	14	-1	30*	4	23	36	7
CCOC(=O)C1CCN(C(=O)C2CCN(S(=O)(=O)c3cccc4nsnc34)CC2)CC1	-1	-26	1	-2	1	1	·
Cc1ccc(S(=O)(=O)Nc2cccc(-c3ccc(N4CCCCCC4)nn3)c2)cc1C	6	3	42*	3	18	-10	36
Cc1ccnc(NC(=O)c2cccc(S(=O)(=O)N3CCCc4ccccc43)c2)c1	4	2	5	0	1	-1	·
NN=C1c2ccccc2C(=O)C1C(=O)C(c1ccccc1)c1ccccc1 (configuration not stated)	5	-24	30*	-10	-5	-1	50*
O=C(NC1CC2CCCC(C1)N2Cc1ccccc1)c1ccc([N+](=O)[O-])cc1 (configuration not stated)	1	-24	-2	2	-6	0	·
COc1ccc(Cl)cc1S(=O)(=O)N1CCC(C(=O)NCC2CCCO2)CC1 (configuration not stated)	0	-4	-1	1	-10	2	·
CCN(CC)c1ccc(C(=C2C=CC(=[N+](CC)CC)C=C2)c2ccccc2)cc1	2	-4	1	2	-10	30	·
O=C/C(=C\Nc1ccc(Cl)cn1)c1nc2cc(Cl)ccc2o1	0	3	38*	3	-7	38	8
O=S(=O)(/N=C(/Nc1ccc(Cl)c(S(=O)(=O)Nc2ccccc2Cl)c1)c1ccc(F)cc1)c1ccccc1	3	-4	41*!	1	-12	-5	55*
Nc1ncc2c(n1)-c1cc(Cl)ccc1SC2	-2	6	29*	-8	4	-2	5
c1ccc(-c2ccc(C3=Nn4c(nnc4-c4cc(-c5ccccc5)n[nH]4)SC3)cc2)cc1	2	3	44*	-4	-4	21	5
COCCNC(=O)c1cc2c(c(-c3cccc(-c4cc5ccccc5o4)c3)n1)[C@H](CCO)N(S(=O)C(C)(C)C)C2 (some centres not stated)	0	3	3	2	·	-46	·
Cc1cccc(NS(=O)(=O)c2ccc3c(c2)Cc2cc(S(=O)(=O)Nc4cccc(C)c4C)ccc2-3)c1C	1	2	36*	-6	-5	-6	44
SMILES	LMPTP inh	SUMO1-SIM PPI	NadD block	STEP block	Scp1 inh	DNMT1 block	NadD inh conf
O=C1NC(=O)C2(N1)c1ccccc1-c1ccccc12	-4	0	-8	-4	-5	5	·
CCCCC1(C)NC(=O)N(CC(=O)N2CCc3ccccc32)C1=O (configuration not stated)	0	0	-4	-4	-7	2	·
COc1ccc(NC(=O)CCS(=O)(=O)c2ccc(OC)cc2)cc1	-1	2	-2	-1	-5	-1	·
NC(=O)c1cc(-c2ccccc2)nc(N2CCOCC2)n1	0	3	-3	-2	-5	5	·
COc1ccc(-c2nc(NC(=O)C3=NN(c4cccc(C)c4)C(=O)CC3)sc2C)cc1	1	-6	31*	-1	6	-7	2
Cc1ccc(C(=O)N/C(=C/c2cccnc2)C(=O)N2CCCCCC2)cc1	-1	-2	2	6	-9	2	·
CCOC(=O)c1c(NC(=O)Cn2nc(C(=O)O)c3ccccc3c2=O)sc2c1CCC(C)C2 (configuration not stated)	0	1	33*	4	9	-1	12
O=c1cc(CN2CCN(S(=O)(=O)c3cccc(Cl)c3)CC2)c2ccc(O)cc2o1	3	-3	35*	3	17	0	41
CC(C)C[C@@H](CN1CCC[C@H]1CN1C(=O)C(=O)NC[C@@H]1Cc1ccccc1)N1C[C@H](Cc2ccc(O)cc2)N(CC2CCCCCC2)C(=O)C1=O	6	10	41*	·	·	·	33
CCCc1cc(=O)n2[nH]c(C)c(-c3ccc(OC)cc3)c2n1	-2	2	5	0	3	2	·
COc1ccc(NC(=O)c2cccc(N3C(=O)c4ccc(C(=O)Nc5ccc(OC)c(O)c5)cc4C3=O)c2)cc1O	3	-7	44*	-1	-17	-12	35
CCC(=O)Nc1ccc(C(=O)COC(=O)c2nc3nccc(C)n3n2)cc1	46	25	46*	5	72*	109*	86*
COc1ccc(Cl)cc1NC(=O)C/C(C)=N/NC(=O)c1ccccc1[N+](=O)[O-]	0	-10	2	-2	-7	-1	·
CCOC(=O)c1cc(-c2ccccc2)sc1NC(=O)C(C)N1C(=O)NC(C)(c2ccc(Cl)cc2)C1=O (configuration not stated)	2	2	30*	1	-9	-8	-8
